Data set [1] concerns the target Metabotropic glutamate receptor 7 (Rattus norvegicus, UniProt P35400). Nature of the data set: Antagonist activity at rat mGluR7 expressed in CHO cells assessed as inhibition of LAP-induced intracellular calcium mobilization by FLIPR. The data set is classed as functional, cell-based. In short, it runs like this: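 CHO cells co-expressing mGluR7 and Gα15 were challenged with L-AP, and Ca2+ mobilization was read. IC50 was calculated from inhibition curves as the mean of at least two independent assays.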
(In general: Calcium assays in cells follow changes in intracellular calcium, usually with a dye or a luminescent sensor.)

The nature of data set [2]: Ratio of drug level in brain to plasma in Sprague-Dawley rat at 10 mg/kg, po after 2 hrs. Conditions: read-out: BPR. Also noted: dose 10 mg/kg, route oral. The data set is classed as ADME, organism-based. In outline: (§1)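 Male Sprague-Dawley rats (7–10 weeks, 200–400 g, n = 3) were dosed orally at 10 mg/kg as a 0.5% methylcellulose suspension. Aortic blood was taken under isoflurane at 0.5 and 2 h, and brain at 2 h. Plasma and brain homogenate were deproteinized with threefold ethanol plus internal standard and analysed by LC–MS/MS against a relative calibration curve. B/P = brain (nmol/g) / plasma level.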

Data set [3] is described as follows: Plasma clearance in Sprague-Dawley rat at 1 mg/kg, iv and 3 mg/kg, po.
A short description of data set [4]: Plasma concentration in Sprague-Dawley rat at 2 mg/kg, po after 0.5 hrs. Also on record: dose 2 mg/kg, route oral. In kind it is ADME, organism-based.
Data set [5] is described as follows: Oral bioavailability in Sprague-Dawley rat at 10 mg/kg. Conditions: in vivo, 3 mg/kg, in the assay text read “3 mg/kg” for “10 mg/kg”. In kind it is ADME, organism-based. In outline:
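Male SD rats (n = 3) were given a single iv dose of 1 mg/kg in PEG400/EtOH/H2O (50:10:40), or an oral gavage dose as a 0.5% methylcellulose aqueous suspension. Blood was sampled at multiple times up to 8 h. Plasma was deproteinized with ethanol containing internal standard. Values are means.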

Data set [6] is described as follows: Plasma concentration in Sprague-Dawley rat at 10 mg/kg, po after 0.5 hrs. The data set is classed as ADME, organism-based. Also noted: dose 10 mg/kg, route oral. In outline:
as §1

Data set [7] can be described thus: AUC in Sprague-Dawley rat at 1 mg/kg, iv and 3 mg/kg, po. Conditions: plasma.
Data set [8] is described as follows: Solubility at pH 7.4. The data set is classed as physicochemical. As to conditions: buffer.

Converted amounts (≈) assume the structure as drawn.

Here are results for 21 compounds from ChEMBL document CHEMBL1153226, “Isoxazolopyridone derivatives as allosteric metabotropic glutamate receptor 7 antagonists” (Bioorg Med Chem Lett, 2010).

Chain of Metabotropic glutamate receptor 7 (P35400 whole entry): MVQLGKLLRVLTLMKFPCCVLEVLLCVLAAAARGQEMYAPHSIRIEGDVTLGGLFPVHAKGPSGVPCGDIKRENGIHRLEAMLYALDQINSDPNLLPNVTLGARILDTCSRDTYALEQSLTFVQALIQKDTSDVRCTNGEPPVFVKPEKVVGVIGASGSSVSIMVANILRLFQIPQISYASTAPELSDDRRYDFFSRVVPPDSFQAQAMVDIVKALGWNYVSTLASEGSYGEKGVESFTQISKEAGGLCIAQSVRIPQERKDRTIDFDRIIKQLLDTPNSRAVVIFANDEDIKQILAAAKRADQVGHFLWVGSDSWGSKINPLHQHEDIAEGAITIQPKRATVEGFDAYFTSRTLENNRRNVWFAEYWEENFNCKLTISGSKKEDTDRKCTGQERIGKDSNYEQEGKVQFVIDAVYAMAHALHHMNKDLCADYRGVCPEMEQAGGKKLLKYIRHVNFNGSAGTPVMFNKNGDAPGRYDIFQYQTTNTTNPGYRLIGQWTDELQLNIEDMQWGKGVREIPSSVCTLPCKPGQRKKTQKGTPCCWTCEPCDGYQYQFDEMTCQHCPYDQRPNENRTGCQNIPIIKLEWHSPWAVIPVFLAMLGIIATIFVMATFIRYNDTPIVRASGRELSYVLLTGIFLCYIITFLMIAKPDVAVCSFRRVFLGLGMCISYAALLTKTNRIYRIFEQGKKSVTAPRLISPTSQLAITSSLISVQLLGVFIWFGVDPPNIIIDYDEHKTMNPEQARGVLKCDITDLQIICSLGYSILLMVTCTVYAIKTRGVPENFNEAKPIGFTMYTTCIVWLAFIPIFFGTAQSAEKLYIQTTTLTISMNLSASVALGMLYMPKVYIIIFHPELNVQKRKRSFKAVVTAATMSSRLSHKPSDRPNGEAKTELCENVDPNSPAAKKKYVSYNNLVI

Broadly, the IC50 is the point on the concentration scale where inhibition reaches its midpoint. As for `COc1ccc(-c2cc3onc(-c4ccccc4)c3c(=O)n2C)cc1`, the IC50 in data set [1] is 22 nM.
Same read-out and setting: next, `Cn1c(-c2ccc3c(c2)OCO3)cc2onc(-c3ccccc3)c2c1=O`: 26 nM; `COc1ccc(-c2noc3cc(-c4ccccc4)n(C)c(=O)c23)cc1`: 29 nM; `Cn1c(-c2ccccc2)cc2onc(-c3ccncc3)c2c1=O`: 101 nM.
Same read-out and setting: next, `CN(C)c1ccc(-c2cc3onc(-c4ccccc4)c3c(=O)n2C)cc1`: 140 nM.
What is called bioavailability is the share of a dose that reaches the circulation, judged against a reference dose that is usually intravenous. A high value points to good availability. A word on the AUC: it is concentration integrated over time. Broadly, the solubility is the dissolved amount per volume that the medium holds. A higher solubility goes with much dissolved substance. In the case of `COc1ccc(-c2cc3onc(-c4ccncc4)c3c(=O)n2C)cc1`, the Kp at 2 h in data set [2] was 1. The same compound displayed a clearance in data set [3] of 1 mL/min/kg. Also, the concentration at 0.5 h in data set [4] came out at 3.9 µM; in data set [6], 5.1 µM. In data set [5], the bioavailability amounted to 65%. Besides, the AUC in data set [7] was determined as 0.71 µM·h. Also, the 50% inhibitory concentration (IC50) in data set [1] worked out at 26 nM. Further, the solubility in data set [8] was 3.3 µg/mL (≈ 9.9 µM).
In the case of `CN(C)c1cccc(-c2cc3onc(-c4ccccc4)c3c(=O)n2C)c1`, the IC50 in data set [1] was found to be 31 nM.
On the same count and under the same terms, under `Cn1c(-c2cccc(C(F)(F)F)c2)cc2onc(-c3ccccc3)c2c1=O` stands 96 nM.
Still for that read-out and setting: next, `COc1ccc(-c2cc3onc(-c4ccccc4)c3c(=O)n2C)cc1F`: 210 nM; `COc1cccc(-c2noc3cc(-c4ccccc4)n(C)c(=O)c23)c1`: 12 nM.
The same measure, in the same setting: next, `CCCc1ccc(-c2cc3onc(-c4ccccc4)c3c(=O)n2C)cc1`: 150 nM; `COc1ccccc1-c1noc2cc(-c3ccccc3)n(C)c(=O)c12`: 21 nM; `Cc1ccc(-c2cc3onc(-c4ccccc4)c3c(=O)n2C)cc1`: 51 nM.
For the compound `Cn1c(-c2ccc(F)cc2)cc2onc(-c3ccccc3)c2c1=O`, the IC50 in data set [1] stood at 72 nM.
Take `Cn1c(-c2ccccc2)cc2onc(-c3ccccc3)c2c1=O`: the IC50 in data set [1] is 20 nM. In addition, the concentration in solution in data set [8] (solubility) came to 0.17 µg/mL (≈ 0.562 µM).
As for `Cn1c(-c2ccccc2)cc2onc(-c3cccnc3)c2c1=O`, in data set [1], the IC50 worked out at 240 nM.
Still for that read-out and setting: under `Cn1c(-c2ccccc2)cc2onc(-c3ccccn3)c2c1=O` stands 1000 nM.
Still for that read-out and setting: under `CCn1c(-c2ccccc2)cc2onc(-c3ccccc3)c2c1=O` stands 910 nM; under `CC(C)n1c(-c2ccccc2)cc2onc(-c3ccccc3)c2c1=O`, more than 10000 nM.
Regarding `CC(C)Oc1ccc(-c2cc3onc(-c4ccccc4)c3c(=O)n2C)cc1`, the IC50 in data set [1] was more than 10000 nM.
For `COc1ccc(-c2cc3onc(-c4ccccc4)c3c(=O)n2C)cc1Br`, the IC50 in data set [1] was 580 nM.
